Data from ChEMBL document CHEMBL3286335, “Synthesis of 2,3,6-trideoxy sugar triazole hybrids as potential new broad spectrum antimicrobial agents” (Eur J Med Chem, 2014).
Converted amounts (≈) assume the structure as drawn.

Columns and labels:
Aspergillus fumigatus = assay: Antimicrobial activity against Aspergillus fumigatus after 72 hrs by microbroth dilution method; type: functional
Method in brief: (§1)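 Broth microdilution per NCCLS guidelines. Bacteria in Mueller-Hinton broth; fungi in MOPS-buffered RPMI 1640. Test compounds at 50-0.36 µg/mL, standard drugs over 32-0.0018 µg/mL. Inoculum 1-5 × 10^3 cells/mL, 35 °C in a moist chamber. A492 read at 24 h for bacteria, 48 h for C. albicans, 72 h for A. fumigatus, C. neoformans and S. schenckii, 96 h for T. mentagrophytes. MIC taken as 90% growth inhibition relative to growth control.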

Klebsiella pneumoniae = assay: Antimicrobial activity against Klebsiella pneumoniae ATCC 27736 after 24 hrs by microbroth dilution method; type: functional; conditions: ATCC 27736, 24 h; method in brief: as §1
Staphylococcus aureus [1] = assay: Antimicrobial activity against Staphylococcus aureus ATCC 25923 after 24 hrs by microbroth dilution method; type: functional; conditions: ATCC 25923, 24 h; method in brief: as §1
Sporothrix schenckii = assay: Antimicrobial activity against Sporothrix schenckii after 72 hrs by microbroth dilution method; type: functional; method in brief: as §1
Pseudomonas aeruginosa = assay: Antimicrobial activity against Pseudomonas aeruginosa ATCC BAA-427 after 24 hrs by microbroth dilution method; type: functional; conditions: ATCC BAA-427, 24 h; method in brief: as §1
Escherichia coli = assay: Antimicrobial activity against Escherichia coli ATCC 9637 after 24 hrs by microbroth dilution method; type: functional; conditions: ATCC 9637, 24 h; method in brief: as §1
Staphylococcus aureus [2] = assay: Antimicrobial activity against methicillin-resistant Staphylococcus aureus after 24 hrs by microbroth dilution method; type: functional
Method in brief: (§2)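 Microbroth dilution in Mueller Hinton broth, following NCCLS guidelines. Test compounds were run at 50-0.36 µg/mL against an initial inoculum of 1-5 × 10^3 cells/mL. Plates were incubated in a moist chamber at 35 °C, and absorbance at 492 nm was read after 24 h. MIC was taken as 90% growth inhibition relative to the growth control.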

[3] = test system: Trichophyton mentagrophytes; assay: Antimicrobial activity against Trichophyton mentagrophytes after 96 hrs by microbroth dilution method; type: functional; method in brief: as §1
Cryptococcus neoformans = assay: Antimicrobial activity against Cryptococcus neoformans after 72 hrs by microbroth dilution method; type: functional; method in brief: as §1
Candida albicans = assay: Antimicrobial activity against Candida albicans after 48 hrs by microbroth dilution method; type: functional; method in brief: as §1
Staphylococcus aureus [4] = assay: Antimicrobial activity against vancomycin-resistant Staphylococcus aureus after 24 hrs by microbroth dilution method; type: functional; method in brief: as §2
L929 [5] = assay: Cytotoxicity against mouse L929 cells assessed as change in morphology at MIC after 24 hrs using Giemsa staining by phase contrast microscopy; type: cell-based; conditions: l929, 24 h
Method in brief: (§3)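 Mouse fibroblast L929 cells grown in DMEM with 10% FBS and antibiotic/antimycotic at 37 °C, 5% CO2. Medium switched to serum-free DMEM at 90% confluency, then compounds added (DMSO stocks) for 24 h. Cells fixed, stained with Giemsa for 30 min at 37 °C, washed with PBS, air dried and examined by phase-contrast microscopy.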

L929 [6] = assay: Cytotoxicity against mouse L929 cells assessed as reduction in cell viability after 24 hrs by MTT assay; type: cell-based; conditions: l929, 24 h
Method in brief: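 L929 fibroblasts in DMEM with 10% FBS at 37 °C, 5% CO2. Seeded at 1×10^3 cells per well, switched to serum-free DMEM at 90% confluency. Compounds from 1 mg/mL DMSO stocks tested at nine twofold dilutions for 24 h. MTT readout: viability = (A570−A630) sample / (A570−A630) control × 100.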

L929 [7] = assay: Cytotoxicity against mouse L929 cells assessed as change in morphology at 50 ug/ml after 24 hrs using Giemsa staining by phase contrast microscopy; type: cell-based; conditions: l929, 24 h; method in brief: as §3

| Structure (SMILES) | MIC (Aspergillus fumigatus) | MIC (Klebsiella pneumoniae) | MIC (Staphylococcus aureus [1]) | MIC (Sporothrix schenckii) | MIC (Pseudomonas aeruginosa) | MIC (Escherichia coli) | MIC (Staphylococcus aureus [2]) | MIC [3] | MIC (Cryptococcus neoformans) | MIC (Candida albicans) | MIC (Staphylococcus aureus [4]) | Activity (L929 [5]) | Activity (L929 [6]) | Activity (L929 [7]) |
| --- | --- | --- | --- | --- | --- | --- | --- | --- | --- | --- | --- | --- | --- | --- |
| CCCCCCCCc1cn(C[C@H]2O[C@H](OCCC(C)C)C=C[C@@H]2O)nn1 | > 50 µg/mL | > 50 µg/mL | > 50 µg/mL | > 50 µg/mL | > 50 µg/mL | > 50 µg/mL | > 50 µg/mL | 50 µg/mL (≈ 132 µM) | 25 µg/mL (≈ 65.9 µM) | > 50 µg/mL | > 50 µg/mL |  |  |  |
| CC(C)CCO[C@@H]1C=CC(=O)[C@@H](Cn2cc(CCCCl)nn2)O1 | 50 µg/mL (≈ 146 µM) | 3.12 µg/mL (≈ 9.13 µM) | 1.56 µg/mL (≈ 4.56 µM) | 12.5 µg/mL (≈ 36.6 µM) | 50 µg/mL (≈ 146 µM) | 50 µg/mL (≈ 146 µM) | 6.25 µg/mL (≈ 18.3 µM) | 50 µg/mL (≈ 146 µM) | 50 µg/mL (≈ 146 µM) | 25 µg/mL (≈ 73.1 µM) | 6.25 µg/mL (≈ 18.3 µM) | Non-toxic | Dose-dependent effect | Toxic |
| CC(C)CO[C@@H]1C=CC(=O)[C@@H](Cn2cc(CCCCl)nn2)O1 | > 50 µg/mL | 50 µg/mL (≈ 153 µM) | 12.5 µg/mL (≈ 38.1 µM) | 50 µg/mL (≈ 153 µM) | > 50 µg/mL | > 50 µg/mL | > 50 µg/mL | > 50 µg/mL | > 50 µg/mL | 50 µg/mL (≈ 153 µM) | > 50 µg/mL |  |  |  |
| CCCCCc1cn(C[C@H]2O[C@H](OCCC(C)C)C=CC2=O)nn1 | > 50 µg/mL | 3.12 µg/mL (≈ 9.3 µM) | 3.12 µg/mL (≈ 9.3 µM) | 12.5 µg/mL (≈ 37.3 µM) | > 50 µg/mL | > 50 µg/mL | 6.25 µg/mL (≈ 18.6 µM) | 3.12 µg/mL (≈ 9.3 µM) | > 50 µg/mL | > 50 µg/mL | 6.25 µg/mL (≈ 18.6 µM) | Non-toxic | Dose-dependent effect | Toxic |
| CCCCCCc1cn(C[C@H]2O[C@H](OCCC(C)C)C=CC2=O)nn1 | > 50 µg/mL | 1.56 µg/mL (≈ 4.46 µM) | 3.12 µg/mL (≈ 8.93 µM) | 25 µg/mL (≈ 71.5 µM) | > 50 µg/mL | > 50 µg/mL | 6.25 µg/mL (≈ 17.9 µM) | 12.5 µg/mL (≈ 35.8 µM) | > 50 µg/mL | > 50 µg/mL | 6.25 µg/mL (≈ 17.9 µM) | Non-toxic | Dose-dependent effect | Toxic |
| CC(C)CCO[C@@H]1C=CC(=O)[C@@H](Cn2cc(CCCC=O)nn2)O1 | > 50 µg/mL | 50 µg/mL (≈ 149 µM) | > 50 µg/mL | 12.5 µg/mL (≈ 37.3 µM) | > 50 µg/mL | > 50 µg/mL | > 50 µg/mL | 25 µg/mL (≈ 74.5 µM) | > 50 µg/mL | > 50 µg/mL | > 50 µg/mL |  |  |  |
| CC(C)CCO[C@@H]1C=CC(=O)[C@@H](Cn2cc(C=O)nn2)O1 | 25 µg/mL (≈ 85.2 µM) | 50 µg/mL (≈ 170 µM) | 50 µg/mL (≈ 170 µM) | 25 µg/mL (≈ 85.2 µM) | 50 µg/mL (≈ 170 µM) | 50 µg/mL (≈ 170 µM) | > 50 µg/mL | 3.12 µg/mL (≈ 10.6 µM) | 50 µg/mL (≈ 170 µM) | > 50 µg/mL | > 50 µg/mL | Non-toxic | Dose-dependent effect | Toxic |
| CC(C)CCO[C@@H]1C=CC(=O)[C@@H](Cn2cc(CCCCOC(=O)C(C)(C)C)nn2)O1 | 25 µg/mL (≈ 59.3 µM) | 12.5 µg/mL (≈ 29.7 µM) | 12.5 µg/mL (≈ 29.7 µM) | 12.5 µg/mL (≈ 29.7 µM) | 50 µg/mL (≈ 119 µM) | 50 µg/mL (≈ 119 µM) | > 50 µg/mL | 25 µg/mL (≈ 59.3 µM) | 50 µg/mL (≈ 119 µM) | > 50 µg/mL | > 50 µg/mL |  |  |  |
| CC(C)CCO[C@@H]1C=CC(=O)[C@@H](Cn2cc(CCBr)nn2)O1 | 50 µg/mL (≈ 134 µM) | 50 µg/mL (≈ 134 µM) | 12.5 µg/mL (≈ 33.6 µM) | 25 µg/mL (≈ 67.2 µM) | > 50 µg/mL | > 50 µg/mL | > 50 µg/mL | 6.25 µg/mL (≈ 16.8 µM) | 12.5 µg/mL (≈ 33.6 µM) | 12.5 µg/mL (≈ 33.6 µM) | > 50 µg/mL |  |  |  |
| CC(C)CCO[C@@H]1C=CC(=O)[C@@H](Cn2cc(-c3ccccn3)nn2)O1 | > 50 µg/mL | 6.25 µg/mL (≈ 18.3 µM) | 6.25 µg/mL (≈ 18.3 µM) | 25 µg/mL (≈ 73 µM) | > 50 µg/mL | > 50 µg/mL | 12.5 µg/mL (≈ 36.5 µM) | 12.5 µg/mL (≈ 36.5 µM) | > 50 µg/mL | > 50 µg/mL | 12.5 µg/mL (≈ 36.5 µM) |  |  |  |
| CC(C)CCO[C@@H]1C=CC(=O)[C@@H](Cn2cc(C3CCCC3)nn2)O1 | 50 µg/mL (≈ 150 µM) | 50 µg/mL (≈ 150 µM) | 50 µg/mL (≈ 150 µM) | 50 µg/mL (≈ 150 µM) | 50 µg/mL (≈ 150 µM) | 50 µg/mL (≈ 150 µM) | > 50 µg/mL | 50 µg/mL (≈ 150 µM) | 50 µg/mL (≈ 150 µM) | 25 µg/mL (≈ 75 µM) | > 50 µg/mL |  |  |  |
| CC(C)CCO[C@@H]1C=CC(=O)[C@@H](Cn2cc(C3CC3)nn2)O1 | > 50 µg/mL | > 50 µg/mL | 6.25 µg/mL (≈ 20.5 µM) | 12.5 µg/mL (≈ 40.9 µM) | > 50 µg/mL | > 50 µg/mL | > 50 µg/mL | 6.25 µg/mL (≈ 20.5 µM) | 25 µg/mL (≈ 81.9 µM) | 12.5 µg/mL (≈ 40.9 µM) | > 50 µg/mL |  |  |  |
